Data taken from ChEMBL document CHEMBL4680104, “Structure-Based Optimization of Small-Molecule Inhibitors for the β-Catenin/B-Cell Lymphoma 9 Protein-Protein Interaction” (J Med Chem, 2018).
Calls of active or inactive are those of the source. The rule behind the calls is not given here.

Experiments:
[1] = biological target: T1, beta-catenin-B-cell lymphoma 9 protein complex (Homo sapiens) (UniProt P35222+O00512); assay: Inhibition of protein interaction between beta-catenin (unknown origin)/BCL9 in human HEK293 cells transfected with beta-catenin assessed as reduction in Wnt/beta-catenin transactivation incubated for 24 hrs by Wnt-responsive FOP-Flash luciferase reporter assay
HCT-116 = assay: Cytotoxicity in human HCT-116 cells assessed as reduction in cell viability incubated for 72 hrs by MTS assay; type: functional, cell-based; conditions: HCT-116, 72 h
Outline: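 Cells seeded at 5 × 10^3 cells/well, kept overnight at 37 °C, then exposed to inhibitors at various concentrations for 72 h. Viability read with a freshly mixed PMS (0.92 mg/mL) : MTS (2 mg/mL) reagent at 1:19, incubated 3 h at 37 °C, A490 measured. […] Triplicate; mean ± SD.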

[2] = biological target: T2, beta-catenin-B-cell lymphoma 9 protein complex (Homo sapiens, UniProt P35222); assay: Inhibition of protein interaction between beta-catenin (unknown origin)/BCL9 in human SW480 cells transfected with beta-catenin assessed as reduction in Wnt/beta-catenin transactivation incubated for 24 hrs by Wnt-responsive TOP-Flash luciferase reporter assay; type: cell-based
T2 sequence (P35222 whole entry): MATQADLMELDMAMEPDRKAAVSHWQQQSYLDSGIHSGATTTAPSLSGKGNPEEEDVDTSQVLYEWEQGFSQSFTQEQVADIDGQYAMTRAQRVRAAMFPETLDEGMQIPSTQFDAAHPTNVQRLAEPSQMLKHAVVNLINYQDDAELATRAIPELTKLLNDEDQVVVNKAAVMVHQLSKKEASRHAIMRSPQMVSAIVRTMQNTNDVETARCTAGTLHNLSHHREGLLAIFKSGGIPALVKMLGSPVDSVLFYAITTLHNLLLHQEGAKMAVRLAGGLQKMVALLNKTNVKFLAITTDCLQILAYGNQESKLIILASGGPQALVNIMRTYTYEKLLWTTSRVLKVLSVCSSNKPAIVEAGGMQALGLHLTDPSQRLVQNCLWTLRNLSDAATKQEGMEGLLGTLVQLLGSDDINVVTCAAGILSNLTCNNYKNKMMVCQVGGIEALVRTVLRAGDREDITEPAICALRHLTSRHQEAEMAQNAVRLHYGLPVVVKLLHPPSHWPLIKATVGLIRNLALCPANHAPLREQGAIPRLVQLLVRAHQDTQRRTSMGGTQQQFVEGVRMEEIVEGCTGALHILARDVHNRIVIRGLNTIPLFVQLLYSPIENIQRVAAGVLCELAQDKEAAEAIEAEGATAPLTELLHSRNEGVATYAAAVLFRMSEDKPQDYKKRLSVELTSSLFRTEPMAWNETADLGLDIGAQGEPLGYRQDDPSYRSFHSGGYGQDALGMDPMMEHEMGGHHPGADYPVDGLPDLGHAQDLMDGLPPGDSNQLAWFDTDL
T2 sequence (O00512 whole entry): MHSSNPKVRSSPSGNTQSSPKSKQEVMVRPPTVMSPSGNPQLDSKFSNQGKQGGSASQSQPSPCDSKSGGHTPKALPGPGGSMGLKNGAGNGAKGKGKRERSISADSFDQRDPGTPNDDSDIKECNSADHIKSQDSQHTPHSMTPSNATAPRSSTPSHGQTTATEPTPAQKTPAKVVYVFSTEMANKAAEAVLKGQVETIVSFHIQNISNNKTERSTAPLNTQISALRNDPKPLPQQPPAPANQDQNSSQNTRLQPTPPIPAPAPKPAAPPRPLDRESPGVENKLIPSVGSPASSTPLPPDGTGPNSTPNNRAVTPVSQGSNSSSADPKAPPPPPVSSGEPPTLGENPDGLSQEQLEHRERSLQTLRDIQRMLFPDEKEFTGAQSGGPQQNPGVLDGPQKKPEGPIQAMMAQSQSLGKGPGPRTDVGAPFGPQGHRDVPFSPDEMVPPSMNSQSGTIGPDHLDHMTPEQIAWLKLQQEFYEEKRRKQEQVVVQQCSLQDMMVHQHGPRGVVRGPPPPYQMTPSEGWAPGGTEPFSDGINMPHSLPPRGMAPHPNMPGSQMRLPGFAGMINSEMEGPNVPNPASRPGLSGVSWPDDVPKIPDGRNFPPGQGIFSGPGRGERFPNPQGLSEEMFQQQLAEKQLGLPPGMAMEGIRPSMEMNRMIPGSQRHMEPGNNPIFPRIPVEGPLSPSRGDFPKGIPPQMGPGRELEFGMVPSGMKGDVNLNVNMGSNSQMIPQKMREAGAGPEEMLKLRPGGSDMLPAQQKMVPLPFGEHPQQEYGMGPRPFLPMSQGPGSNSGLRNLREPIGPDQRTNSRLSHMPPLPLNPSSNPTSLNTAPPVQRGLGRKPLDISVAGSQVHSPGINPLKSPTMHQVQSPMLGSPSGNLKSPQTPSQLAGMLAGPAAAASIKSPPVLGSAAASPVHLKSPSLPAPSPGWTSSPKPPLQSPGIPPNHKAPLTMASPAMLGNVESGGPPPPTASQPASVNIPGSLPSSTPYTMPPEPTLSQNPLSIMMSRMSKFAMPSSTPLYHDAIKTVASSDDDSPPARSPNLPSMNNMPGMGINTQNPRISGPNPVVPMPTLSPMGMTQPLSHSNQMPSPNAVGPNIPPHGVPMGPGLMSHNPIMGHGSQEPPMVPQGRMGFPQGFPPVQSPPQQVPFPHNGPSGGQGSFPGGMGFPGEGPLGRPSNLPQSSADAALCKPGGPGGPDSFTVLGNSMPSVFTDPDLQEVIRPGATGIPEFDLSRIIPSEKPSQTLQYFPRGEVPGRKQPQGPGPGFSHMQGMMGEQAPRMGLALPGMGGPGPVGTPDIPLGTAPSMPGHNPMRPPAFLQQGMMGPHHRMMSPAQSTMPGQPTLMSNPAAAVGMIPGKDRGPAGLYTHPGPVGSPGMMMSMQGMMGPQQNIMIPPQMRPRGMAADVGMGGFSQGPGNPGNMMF

[3] = biological target: T1, beta-catenin-B-cell lymphoma 9 protein complex (Homo sapiens); assay: Inhibition of protein interaction between beta-catenin (unknown origin)/BCL9 in HEK293 cells transfected with beta-catenin assessed as reduction in Wnt/beta-catenin transactivation incubated for 24 hrs by Wnt-responsive FOP-Flash luciferase reporter assay; type: cell-based
Outline: (§1)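 HEK293 cells were cotransfected using FuGENE6 with 45 ng TOPFlash or FOPFlash reporter, 135 ng pcDNA3.1-β-catenin and 20 ng pCMV-RL normalization reporter. After 24 h in DMEM with 10% FBS at 37 °C, inhibitors or DMSO were added for 24 h. Reporter activity was read with a dual luciferase system, normalized, and compared with DMSO-treated cells. Triplicate.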

[4] = biological target: T2, beta-catenin-B-cell lymphoma 9 protein complex; assay: Inhibition of protein interaction between beta-catenin (unknown origin)/BCL9 in HEK293 cells transfected with beta-catenin assessed as reduction in Wnt/beta-catenin transactivation incubated for 24 hrs by Wnt-responsive TOP-Flash luciferase reporter assay; type: cell-based
Outline: as §1

Structure (SMILES)	inhibition [1]	IC50 [2] [µM]	inhibition [3]	IC50 [4] [µM]	IC50 (HCT-116) [µM]
Cl.Cl.O=C(Nc1ccc(O[C@H]2CCNC2)c(-c2ccc(F)cc2)c1)c1ccc(O[C@H]2CCNC2)c(-c2ccc3cc(F)ccc3c2)c1	Active	12	Active	10	5.6
Cl.Cl.O=C(Nc1ccc(O[C@H]2CCNC2)c(-c2ccc(F)cc2)c1)c1ccc(O[C@H]2CCNC2)c(-c2ccc(F)c(F)c2)c1	Active	2.9	Active	4.5	–
Cl.Cl.O=C(Nc1ccc(O[C@H]2CCNC2)c(-c2ccc(F)cc2)c1)c1ccc(O[C@H]2CCNC2)c(C2CCC(C(F)(F)F)CC2)c1 (stereo partly drawn)	Active	10	Active	10	5.6
Cl.Cl.O=C(Nc1ccc(O[C@@H]2CCNC2)c(-c2cccc(-c3nn[nH]n3)c2)c1)c1ccc(O[C@H]2CCNC2)c(-c2ccc(F)c(F)c2)c1	inactive	25	inactive	25	55

Further compounds by falling IC50 [2], results first:

inhibition [1]	IC50 [2] [µM]	inhibition [3]	IC50 [4] [µM]	Structure (SMILES)	IC50 (HCT-116) [µM]
Active	5.9	Active	22	Cl.Cl.O=C(Nc1ccc(O[C@H]2CCNC2)c(-c2ccc(F)cc2)c1)c1cnc(O[C@H]2CCNC2)c(-c2ccc(F)c(F)c2)c1	8.7
Active	2	Active	–	Cc1cc(F)ccc1-c1cc(NC(=O)c2ccc(O[C@H]3CCNC3)c(-c3ccc(F)c(F)c3)c2)ccc1O[C@H]1CCNC1.Cl.Cl	5.6
Active	1.2	Active	6.2	Cl.Cl.O=C(Nc1ccc(O[C@H]2CCNC2)c(-c2ccc(F)cc2)c1)c1ccc(O[C@H]2CCNC2)c(-c2ccc3ccsc3c2)c1	7.5
